# Test system: Human immunodeficiency virus 1
# Assay: Fold resistance, ratio of EC50 for HIV1 A17 expressing K103N/Y181C mutant infected in human MT2 cells to EC50 for wild-type HIV1 3B infected in human MT2 cells
# Assay type: functional
# Conditions: not given
row,SMILES,Ratio EC50
1,Cc1cc(C#N)cc(C)c1Oc1cc(Nc2ccc(C#N)cc2)c(N)cc1CO,30.9
2,CNCc1cc(N)c(Nc2ccc(C#N)cc2)cc1Oc1c(C)cc(C#N)cc1C,11.6
3,Cc1cc(C#N)cc(C)c1Oc1cc(Nc2ccc(C#N)cc2)c(N)cc1CNC1CC1,12.3
4,Cc1cc(C#N)cc(C)c1Oc1cc(Nc2ccc(C#N)cc2)c(N)cc1CNCCCO,>328
5,Cc1cc(C#N)cc(C)c1Oc1cc(Nc2ccc(C#N)cc2)c(N)cc1CN1CCN(C)CC1,>11.8
6,Cc1cc(C#N)cc(C)c1Oc1cc(Nc2ccc(C#N)cc2)c(N)cc1COC(C)C,22.5
7,COCc1cc(N)c(Nc2ccc(C#N)cc2)cc1Oc1c(C)cc(C#N)cc1C,84.2
8,CC(=O)OCc1cc(N)c(Nc2ccc(C#N)cc2)cc1Oc1c(C)cc(C#N)cc1C,353
9,COCc1cc(N)c(Nc2ccc(C#N)cc2)cc1Oc1c(C)cc(/C=C/C#N)cc1C,2.6
10,COCc1cc(N)c(Nc2ccc(C#N)cc2)cc1Oc1c(C)cc(CCC#N)cc1C,0.91
11,CC(=O)OCc1cc(N)c(Nc2ccc(C#N)cc2)cc1Oc1c(C)cc(/C=C/C#N)cc1C,44.5
12,CC(=O)OCc1cc(N)c(Nc2ccc(C#N)cc2)cc1Oc1c(C)cc(CCC#N)cc1C,5.1

# Test system: not listed separately
# Assay: Aqueous solubility of the compound at pH 7.4 by HPLC analysis
# Assay type: physicochemical
# Conditions: buffer
# How it was run: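 Solubility in aqueous buffer at pH 7.4, chosen to mimic plasma conditions; dissolved compound quantified by HPLC.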
row,SMILES,solubility
1,Cc1cc(C#N)cc(C)c1Oc1cc(Nc2ccc(C#N)cc2)c(N)cc1CO,0.86 µg/mL
2,CNCc1cc(N)c(Nc2ccc(C#N)cc2)cc1Oc1c(C)cc(C#N)cc1C,159 µg/mL
3,Cc1cc(C#N)cc(C)c1Oc1cc(Nc2ccc(C#N)cc2)c(N)cc1CNC1CC1,13 µg/mL
4,Cc1cc(C#N)cc(C)c1Oc1cc(Nc2ccc(C#N)cc2)c(N)cc1CNCCCO,236 µg/mL
5,COCc1cc(N)c(Nc2ccc(C#N)cc2)cc1Oc1c(C)cc(C#N)cc1C,0.07 µg/mL
6,CC(=O)OCc1cc(N)c(Nc2ccc(C#N)cc2)cc1Oc1c(C)cc(C#N)cc1C,0.2 µg/mL
7,COCc1cc(N)c(Nc2ccc(C#N)cc2)cc1Oc1c(C)cc(/C=C/C#N)cc1C,0.11 µg/mL
8,COCc1cc(N)c(Nc2ccc(C#N)cc2)cc1Oc1c(C)cc(CCC#N)cc1C,0.66 µg/mL
9,CC(=O)OCc1cc(N)c(Nc2ccc(C#N)cc2)cc1Oc1c(C)cc(/C=C/C#N)cc1C,0.49 µg/mL
10,CC(=O)OCc1cc(N)c(Nc2ccc(C#N)cc2)cc1Oc1c(C)cc(CCC#N)cc1C,1.86 µg/mL

# Test system: Human immunodeficiency virus 1
# Assay: Antiviral activity against drug-resistant HIV1 A17 expressing K103N/Y181C mutant infected in human MT2 cells assessed as inhibition of viral replication
# Conditions: Human immunodeficiency virus 1, A17, MT2
row,SMILES,EC50
1,Cc1cc(C#N)cc(C)c1Oc1cc(Nc2ccc(C#N)cc2)c(N)cc1CO,33.1 nM
2,CNCc1cc(N)c(Nc2ccc(C#N)cc2)cc1Oc1c(C)cc(C#N)cc1C,115 nM
3,Cc1cc(C#N)cc(C)c1Oc1cc(Nc2ccc(C#N)cc2)c(N)cc1CNC1CC1,130 nM
4,Cc1cc(C#N)cc(C)c1Oc1cc(Nc2ccc(C#N)cc2)c(N)cc1CNCCCO,> 2000 nM
5,Cc1cc(C#N)cc(C)c1Oc1cc(Nc2ccc(C#N)cc2)c(N)cc1CN1CCN(C)CC1,> 2000 nM
6,Cc1cc(C#N)cc(C)c1Oc1cc(Nc2ccc(C#N)cc2)c(N)cc1COC(C)C,315 nM
7,COCc1cc(N)c(Nc2ccc(C#N)cc2)cc1Oc1c(C)cc(C#N)cc1C,298 nM
8,CC(=O)OCc1cc(N)c(Nc2ccc(C#N)cc2)cc1Oc1c(C)cc(C#N)cc1C,374 nM
9,COCc1cc(N)c(Nc2ccc(C#N)cc2)cc1Oc1c(C)cc(/C=C/C#N)cc1C,14.7 nM
10,COCc1cc(N)c(Nc2ccc(C#N)cc2)cc1Oc1c(C)cc(CCC#N)cc1C,2.95 nM
11,CC(=O)OCc1cc(N)c(Nc2ccc(C#N)cc2)cc1Oc1c(C)cc(/C=C/C#N)cc1C,36.5 nM
12,CC(=O)OCc1cc(N)c(Nc2ccc(C#N)cc2)cc1Oc1c(C)cc(CCC#N)cc1C,4.92 nM

# Test system: MT2
# Assay: Cytotoxicity against human MT2 cells assessed as cell viability
# Assay type: cell-based
# Conditions: not given
# How it was run: (§1)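 Run in MT-2 cells, at least in triplicate, reported as mean ± SD; the paired antiviral measurement used wild-type HIV-1 IIIB replication in MT-2 cells.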
row,SMILES,CC50
1,Cc1cc(C#N)cc(C)c1Oc1cc(Nc2ccc(C#N)cc2)c(N)cc1CO,122000 nM
2,CNCc1cc(N)c(Nc2ccc(C#N)cc2)cc1Oc1c(C)cc(C#N)cc1C,12700 nM
3,Cc1cc(C#N)cc(C)c1Oc1cc(Nc2ccc(C#N)cc2)c(N)cc1CNC1CC1,12100 nM
4,Cc1cc(C#N)cc(C)c1Oc1cc(Nc2ccc(C#N)cc2)c(N)cc1CNCCCO,15100 nM
5,Cc1cc(C#N)cc(C)c1Oc1cc(Nc2ccc(C#N)cc2)c(N)cc1CN1CCN(C)CC1,96900 nM
6,Cc1cc(C#N)cc(C)c1Oc1cc(Nc2ccc(C#N)cc2)c(N)cc1COC(C)C,89400 nM
7,COCc1cc(N)c(Nc2ccc(C#N)cc2)cc1Oc1c(C)cc(C#N)cc1C,146000 nM
8,CC(=O)OCc1cc(N)c(Nc2ccc(C#N)cc2)cc1Oc1c(C)cc(C#N)cc1C,113000 nM
9,COCc1cc(N)c(Nc2ccc(C#N)cc2)cc1Oc1c(C)cc(/C=C/C#N)cc1C,50300 nM
10,CC(=O)OCc1cc(N)c(Nc2ccc(C#N)cc2)cc1Oc1c(C)cc(/C=C/C#N)cc1C,96300 nM
11,CC(=O)OCc1cc(N)c(Nc2ccc(C#N)cc2)cc1Oc1c(C)cc(CCC#N)cc1C,44800 nM
12,Cc1cc(/C=C/C#N)cc(C)c1Nc1ccnc(Nc2ccc(C#N)cc2)n1 [RILPIVIRINE],90700 nM

# Test system: not listed separately
# Assay: Lipophilicity, log P of the compound by HPLC analysis
# Assay type: physicochemical
# Conditions: not given
# How it was run: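 Log P determined experimentally by HPLC at pH 7.4.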
row,SMILES,logP
1,Cc1cc(C#N)cc(C)c1Oc1cc(Nc2ccc(C#N)cc2)c(N)cc1CO,3.57
2,CNCc1cc(N)c(Nc2ccc(C#N)cc2)cc1Oc1c(C)cc(C#N)cc1C,1.86
3,Cc1cc(C#N)cc(C)c1Oc1cc(Nc2ccc(C#N)cc2)c(N)cc1CNC1CC1,3.84
4,Cc1cc(C#N)cc(C)c1Oc1cc(Nc2ccc(C#N)cc2)c(N)cc1CNCCCO,1.81
5,COCc1cc(N)c(Nc2ccc(C#N)cc2)cc1Oc1c(C)cc(C#N)cc1C,3.84
6,CC(=O)OCc1cc(N)c(Nc2ccc(C#N)cc2)cc1Oc1c(C)cc(C#N)cc1C,4.4
7,COCc1cc(N)c(Nc2ccc(C#N)cc2)cc1Oc1c(C)cc(/C=C/C#N)cc1C,4.13
8,COCc1cc(N)c(Nc2ccc(C#N)cc2)cc1Oc1c(C)cc(CCC#N)cc1C,3.25
9,CC(=O)OCc1cc(N)c(Nc2ccc(C#N)cc2)cc1Oc1c(C)cc(/C=C/C#N)cc1C,4.48
10,CC(=O)OCc1cc(N)c(Nc2ccc(C#N)cc2)cc1Oc1c(C)cc(CCC#N)cc1C,2.84

# Same assay, conditions: read-out: logP
row,SMILES,logP
1,Cc1cc(/C=C/C#N)cc(C)c1Nc1ccnc(Nc2ccc(C#N)cc2)n1 [RILPIVIRINE],> 5

# Test system: not listed separately
# Assay: Selectivity index, ratio of CC50 for human MT2 cells to EC50 for wild type HIV1 3B
# Assay type: toxicity, cell-based
# Conditions: read-out: Selectivity Index
# How it was run: as §1
row,SMILES,selectivity ratio
1,Cc1cc(C#N)cc(C)c1Oc1cc(Nc2ccc(C#N)cc2)c(N)cc1CO,114000
2,CNCc1cc(N)c(Nc2ccc(C#N)cc2)cc1Oc1c(C)cc(C#N)cc1C,1280
3,Cc1cc(C#N)cc(C)c1Oc1cc(Nc2ccc(C#N)cc2)c(N)cc1CNC1CC1,1140
4,Cc1cc(C#N)cc(C)c1Oc1cc(Nc2ccc(C#N)cc2)c(N)cc1CNCCCO,2480
5,Cc1cc(C#N)cc(C)c1Oc1cc(Nc2ccc(C#N)cc2)c(N)cc1CN1CCN(C)CC1,570
6,Cc1cc(C#N)cc(C)c1Oc1cc(Nc2ccc(C#N)cc2)c(N)cc1COC(C)C,6390
7,COCc1cc(N)c(Nc2ccc(C#N)cc2)cc1Oc1c(C)cc(C#N)cc1C,41200
8,CC(=O)OCc1cc(N)c(Nc2ccc(C#N)cc2)cc1Oc1c(C)cc(C#N)cc1C,107000
9,COCc1cc(N)c(Nc2ccc(C#N)cc2)cc1Oc1c(C)cc(/C=C/C#N)cc1C,8760
10,COCc1cc(N)c(Nc2ccc(C#N)cc2)cc1Oc1c(C)cc(CCC#N)cc1C,> 61500
11,CC(=O)OCc1cc(N)c(Nc2ccc(C#N)cc2)cc1Oc1c(C)cc(/C=C/C#N)cc1C,117000
12,CC(=O)OCc1cc(N)c(Nc2ccc(C#N)cc2)cc1Oc1c(C)cc(CCC#N)cc1C,46700

# Test system: Human immunodeficiency virus 1
# Assay: Antiviral activity against wild type HIV1 3B infected in human MT2 cells assessed as inhibition of viral replication
# Assay type: functional, organism-based
# Conditions: Human immunodeficiency virus 1, 3B
row,SMILES,EC50
1,Cc1cc(C#N)cc(C)c1Oc1cc(Nc2ccc(C#N)cc2)c(N)cc1CO,1.07 nM
2,CNCc1cc(N)c(Nc2ccc(C#N)cc2)cc1Oc1c(C)cc(C#N)cc1C,9.94 nM
3,Cc1cc(C#N)cc(C)c1Oc1cc(Nc2ccc(C#N)cc2)c(N)cc1CNC1CC1,10.6 nM
4,Cc1cc(C#N)cc(C)c1Oc1cc(Nc2ccc(C#N)cc2)c(N)cc1CNCCCO,6.1 nM
5,Cc1cc(C#N)cc(C)c1Oc1cc(Nc2ccc(C#N)cc2)c(N)cc1CN1CCN(C)CC1,170 nM
6,Cc1cc(C#N)cc(C)c1Oc1cc(Nc2ccc(C#N)cc2)c(N)cc1COC(C)C,14 nM
7,COCc1cc(N)c(Nc2ccc(C#N)cc2)cc1Oc1c(C)cc(C#N)cc1C,3.54 nM
8,CC(=O)OCc1cc(N)c(Nc2ccc(C#N)cc2)cc1Oc1c(C)cc(C#N)cc1C,1.06 nM
9,COCc1cc(N)c(Nc2ccc(C#N)cc2)cc1Oc1c(C)cc(/C=C/C#N)cc1C,5.74 nM
10,COCc1cc(N)c(Nc2ccc(C#N)cc2)cc1Oc1c(C)cc(CCC#N)cc1C,3.25 nM
11,CC(=O)OCc1cc(N)c(Nc2ccc(C#N)cc2)cc1Oc1c(C)cc(/C=C/C#N)cc1C,0.82 nM
12,CC(=O)OCc1cc(N)c(Nc2ccc(C#N)cc2)cc1Oc1c(C)cc(CCC#N)cc1C,0.96 nM

# Test system: not listed separately
# Assay: Aqueous solubility of the compound at pH 2 by HPLC analysis
# Assay type: physicochemical
# Conditions: buffer
# How it was run: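 Solubility in aqueous buffer at pH 2.0, chosen to mimic stomach conditions; dissolved compound quantified by HPLC.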
row,SMILES,solubility
1,Cc1cc(C#N)cc(C)c1Oc1cc(Nc2ccc(C#N)cc2)c(N)cc1CO,9.12 µg/mL
2,CNCc1cc(N)c(Nc2ccc(C#N)cc2)cc1Oc1c(C)cc(C#N)cc1C,263 µg/mL
3,Cc1cc(C#N)cc(C)c1Oc1cc(Nc2ccc(C#N)cc2)c(N)cc1CNC1CC1,286 µg/mL
4,Cc1cc(C#N)cc(C)c1Oc1cc(Nc2ccc(C#N)cc2)c(N)cc1CNCCCO,290 µg/mL
5,COCc1cc(N)c(Nc2ccc(C#N)cc2)cc1Oc1c(C)cc(C#N)cc1C,3.75 µg/mL
6,CC(=O)OCc1cc(N)c(Nc2ccc(C#N)cc2)cc1Oc1c(C)cc(C#N)cc1C,16.7 µg/mL
7,COCc1cc(N)c(Nc2ccc(C#N)cc2)cc1Oc1c(C)cc(/C=C/C#N)cc1C,1.7 µg/mL
8,COCc1cc(N)c(Nc2ccc(C#N)cc2)cc1Oc1c(C)cc(CCC#N)cc1C,1.82 µg/mL
9,CC(=O)OCc1cc(N)c(Nc2ccc(C#N)cc2)cc1Oc1c(C)cc(/C=C/C#N)cc1C,1.87 µg/mL
10,CC(=O)OCc1cc(N)c(Nc2ccc(C#N)cc2)cc1Oc1c(C)cc(CCC#N)cc1C,2.63 µg/mL

# From ChEMBL document CHEMBL3351306, “Physicochemical property-driven optimization of diarylaniline compounds as potent HIV-1 non-nucleoside reverse transcriptase inhibitors” (Bioorg Med Chem Lett, 2014)
